Many of the other results were omitted from the sample, so hits are more common in it than they were.
MPTP block = permeability transition pore inhibition; AID 602449; inhibition, % at 10 µM; 360,000 tested, 1.4% active; isolated mouse mitochondria, Ca2+ swelling absorbance, 30 min;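 active means inhibition of 50% or more, scaled per plate between neutral and stimulator controls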
Lipid droplet = modulators of hepatic lipid droplet formation; AML12 mouse hepatocytes, oleate lipid droplets, BODIPY imaging; 240,000 tested, 0.4% active; inhibition, % at 6.5 µM;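 active means lipid droplet intensity inhibited by at least 50%, with more than 500 cells counted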
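System: AML12 hepatocytes (mouse). Probe or stimulus: oleic acid at 100 µM to induce lipid droplet formation. Times: overnight treatment with compound plus oleate. Detection: Image-based BODIPY and DAPI two-channel analysis. Evaluation: percent inhibition of filter-corrected integrated lipid droplet intensity per well.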
Lmaj promast = inhibitors of Leishmania major promastigote growth. Leishmania major promastigotes, resazurin fluorescence viability. inhibition, % at 10 µM. 200,000 tested, 9% active. AID 1063; in the data active means inhibition above about 50%;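 further: promastigotes grown with compound for 44 hours at 28 °C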
T cruzi inh = blocks replication of Trypanosoma cruzi; 300,000 tested, 1.4% active; inhibition, % (concentration not given with the values); T. cruzi beta-gal in NIH3T3, luminescence, 90 h;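 active means mean inhibition across valid replicates above about 55%, limit read from the data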;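 further: signal also drops with host cell toxicity which is not excluded here; higher percent means less beta-gal luminescence so fewer parasites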
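Assay system: NIH/3T3 host cells with β-galactosidase reporter T. cruzi; input: 5,000 host fibroblasts per well; compound: single 50 nL compound addition per well in DMSO; timing: ≥90 h infection period, 3 h prior cell attachment; measured by: GalScreen β-gal luminescence, detergent lysis, 60 min; evaluation: percent inhibition of parasite-derived β-gal signal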
DTT redox prof = compounds producing H2O2 with reducing agent – biochemical, NIH compound library profiling, artefact control for MLSCN library redox annotation, primary screen. DTT-dependent redox cycling H2O2, phenol red/HRP absorbance; 100% = 100 µM peroxide control, 0% = buffer. activation, % at 10 µM. 200,000 tested, 0.03% active. AID 878;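 active means activation of at least 50% relative to the plate's high and low controls in the primary single-dose screen; inactive means activation below 50%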;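 further: compound incubated with DTT at 0.8 mM final as the reducing agent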
A number is an active result; 0 = inactive; ? = inconclusive; - = not tested or not shown.

SMILES	MPTP block	Lipid droplet	Lmaj promast	T cruzi inh	DTT redox prof
O=c1[nH]c2cc3c(cc2cc1CN(CCO)S(=O)(=O)c1ccccc1)OCCO3	0	0	-	0	-
CCCCn1c(N)c(N(CCOC)C(=O)CSc2nnc(-c3ccc(F)cc3)n2N)c(=O)[nH]c1=O	0	-	-	0	-
CC(C)C(OC(=O)c1cccc(S(=O)(=O)NCC(F)(F)F)c1)C(=O)NC(N)=O (centres undefined)	0	0	0	0	0
CCOC(=O)c1cc(NC(=O)c2ccccc2)c(=O)n2c1oc1ccccc12	0	0	0	0	0
Cc1ccc(-c2nn(-c3cccc(F)c3)cc2CNCc2cccnc2)o1	0	0	0	?	0
COc1cccc(N2CCN(c3ccc4nnc(CCC(=O)Nc5ncccc5C)n4n3)CC2)c1	0	0	-	0	-
Cc1ccccc1N1CCN(C2CCCN(C(=O)c3noc4c3CCCC4)C2)CC1 (centres undefined)	0	0	-	0	-
CCN1C(=O)S/C(=C/c2ccsc2)C1=O	0	0	0	0	0
Cn1c(CN2CCN(C(=O)c3ccccc3)CC2)nc2cc([N+](=O)[O-])ccc21	0	0	51	0	0
O=C(Nc1nnc(CSCc2ccccc2F)s1)c1cccc([N+](=O)[O-])c1	0	0	95	0	0
CC(O/N=C(\N)c1ccccc1)C(=O)Nc1cccc(C(F)(F)F)c1 (centres undefined)	0	-	-	-	-
COc1ccc(CN(CCCN2CCOCC2)C(=O)Nc2cccc(Cl)c2)cc1OC	0	-	0	0	0
CCOc1cc(CNCC(C)C)cc(Cl)c1OCc1ccccc1	0	0	89	0	0
Cc1cccc2cc(CN(CC3CCCO3)C(=S)Nc3ccccc3)c(=O)[nH]c12 (centres undefined)	0	0	71.1	0	0
Cc1ccc(OCCOCCN2CCCCC2)c([N+](=O)[O-])c1	0	0	70	0	0
CC(C)n1ncc2c(C(=O)N3CCN(Cc4ccc(Br)s4)CC3)cc(C3CC3)nc21	0	-	-	-	-
COc1ccccc1-c1nnc(Nc2nc3c(OC)cccc3s2)o1	0	?	97.9	62.8	0
Cc1ccc(NC(=O)COC(=O)CC2SC(N3CCCC3)=NC2=O)cc1 (centres undefined)	0	-	-	-	-
COc1cc(CN2CCN(CCc3ccccc3)C(CCO)C2)cc(OC)c1 (centres undefined)	0	0	63.9	0	0
CCOC(=O)c1ccc(-n2cnc(-c3ccc([N+](=O)[O-])cc3)c2)cc1	0	-	-	-	-
CCCC[n+]1ccn(C2=C([O-])c3ccccc3C(=O)/C2=N\S(=O)(=O)c2ccccc2)c1	0	-	0	0	0
O=C(CN(Cc1ccco1)C(=O)c1ccc(F)cc1)Nc1ccccc1Br	0	-	-	-	-
CCOc1ccc(OCCN(C)Cc2ccccc2)cc1	0	0	93	0	0
O=C(O)[C@H](Cc1ccccc1)NC(=O)N1CCOCC1	0	-	70	0	0
Cc1cc(N)n2nc(-c3ccccc3)cc2n1	0	0	55	0	0
SMILES	MPTP block	Lipid droplet	Lmaj promast	T cruzi inh	DTT redox prof
O=C(N/C=N/O)C1=NOC(CNc2ncc(C(F)(F)F)cc2Cl)C1 (centres undefined)	0	0	99	0	0
CCCCN1C(=O)NC(c2ccc(OC)cc2)C(C(=O)OCc2ccccc2)=C1C (centres undefined)	0	0	-	0	-
Cc1ccc(S(=O)(=O)N2CCC(=O)N(C(COCc3cccc(Cl)c3)Cc3ccccc3)CC2)cc1 (centres undefined)	0	0	0	0	0
O=c1c2c3c(sc2nc2n1CCCCC2)CCC3	0	0	55	0	0
CC1=CN2C(=N)/C(=C/c3ccc(Sc4ccc(C)cc4)o3)C(=O)N=C2S1	0	0	0	0	0
O=C(c1ccccc1)C1CCN(CC(=O)N2CCN(c3ccccc3)CC2)CC1	0	0	92	0	0
Cn1c(Cl)cnc1C1CC(=O)c2cc(Cl)ccc2O1 (centres undefined)	0	0	100	0	0
COc1c(C)cc(C(=O)C2CCCN(Cc3cccc4nccnc34)C2)cc1C (centres undefined)	0	0	99	0	0
COc1cc(/C=C(\NC(=O)c2cc(OC)c(OC)c(OC)c2)C(=O)NC(C(=O)O)c2ccccc2)cc(OC)c1OC (centres undefined)	0	0	-	0	-
COc1cccc(C(=O)/C=C/c2ccc(OCC#N)c(OC)c2)c1	0	0	99.7	0	0
O=C(Nc1ccc(F)cc1)OCCOc1ccc(Br)cc1	0	0	-	0	-
COc1cc([N+](=O)[O-])ccc1NC(=O)CCN1C(=O)C2C3CCC(C3)C2C1=O (centres undefined)	0	0	55.7	0	-
CC1Cc2ccccc2N1C(=O)Cn1cnc2ccccc21 (centres undefined)	0	0	0	0	0
CC(=O)C1=C(C)NC(SCC(=O)c2ccc(Cl)cc2Cl)=C(C#N)C1c1ccco1 (centres undefined)	0	-	61.4	66.3	0
COc1ccc(-c2nsc(C(=O)N(c3ccc(F)cc3)C(C(=O)NC3CCCC3)c3ccc(OC)cc3)c2N)cc1 (centres undefined)	0	0	90	0	0
CCCc1ccc(OCC(O)CN2CCN(c3ccccc3)CC2)cc1 (centres undefined)	0	-	93.9	0	0
CN1CCN(Cc2nc3ccccc3c(=O)n2Cc2nc(-c3ccc4ccccc4c3)cs2)CC1	0	0	100	0	0
CCCCN1C(=O)/C(=C/C=C2/CC(C)(C)CN2C)SC1=S	0	0	59	0	0
O=C(CCN1C(=O)/C(=C/c2cccc(Br)c2)SC1=S)NNC(=O)c1cccnc1	0	-	0	0	0
CCCCC(=O)N(C)c1c(CC)nc2c(OCC(=O)c3ccc(F)cc3)cccn12	0	-	-	-	-
COc1ccc(N2CCN(C(=O)CSc3nc(C)cs3)CC2)cc1	0	-	-	0	-
O=C(CSc1nc(=O)n2ccccc2n1)N1N=C(c2cccs2)CC1c1ccc(F)cc1 (centres undefined)	0	-	-	58	-
COc1ccc(CN(Cc2cc3cccc(C)c3[nH]c2=O)C(=O)N(C)C)cc1	0	0	0	0	0
O=C(OCc1ccccc1)C1=NNC2C(=O)N(Cc3ccccc3)C(=O)C12 (centres undefined)	0	0	0	0	0
CCN1CCN(c2ncnc3c2c(-c2ccccc2)cn3-c2ccc(F)cc2)CC1	0	0	86	0	0
SMILES	MPTP block	Lipid droplet	Lmaj promast	T cruzi inh	DTT redox prof
O=C(CN1CCN(c2ccc(F)cc2)CC1)N1CCC(Cc2ccccc2)CC1	0	0	88	0	0
CCN1CCN(Cc2c(O)ccc3c2O/C(=C\C=C\c2ccccc2)C3=O)CC1	0	0	96	0	0
O=C(CNC(=O)OCc1ccccc1)NCC(=O)Oc1ccc([N+](=O)[O-])cc1	0	-	-	-	-
CC1Cc2ccccc2N1C(=O)CN1CCC(n2nnc3cc(C(F)(F)F)ccc32)CC1 (centres undefined)	0	0	95	0	0
Cc1cc(C(=O)CCl)c(C)n1CCc1ccc(F)cc1	0	0	100	73	0
Cc1ccc(Nc2nc3ccccc3[nH]2)nc1	0	0	100.5	0	0

High-throughput results deposited in PubChem BioAssay by several laboratories.
